ARNT TACC3 PPI: ARNT/TACC3 interaction disruption; inhibition, % at 9.99 µM; AlphaScreen His-ARNT PAS-B/GST-TACC3 binding, luminescence; TACC3 fragment carries E629A point mutation; actives 0.66% (n = 390,000); Q9Y6A5;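 active = mean inhibition of replicates at least 50% and at least half of replicates each reaching 50%; inconclusive = half or more replicates reach 50% but mean below 50%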
XiGFP reactiv: activators of X-chromosome reactivation in mouse fibroblasts; XiGFP mouse fibroblasts, % GFP-positive cells imaging, 3 d; cells co-treated with 5-aza-dC sensitizer; scaled so ellipticine positive control = 100%; AID 743238; actives 0.055% (n = 360,000); activation, % at 7.58 µM;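 active = mean normalized replicate activation at least 10% and every replicate at or above 10%; inconclusive = only one of the two criteria met; inactive = mean below 10% and not all replicates reach 10%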
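Assay system: SV40-immortalized XiGFP fibroblast cells, line 68-5-11; buffer or medium: DMEM plus 5-aza-dC sensitizer; compound: one concentration, pinned; timing: compounds 3 days, fix/stain 15 min at room temperature; benchmarks: positive control ellipticine, 6 µM final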
FGF22 binding: shifts melting point of recombinant human FGF22 | activity (Tm shift, normalised), % at 9.99 µM | recombinant FGF22 thermal shift, SYPRO orange fluorescence; percent of sucrose octasulfate shift, DMSO zero | AID 651658 | actives 1.5% (n = 340,000);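 active = mean Tm shift, scaled 0 neutral to 100 positive control, at about 1.3% or above, every replicate too, limit read from the data; inconclusive = no clear call, values can overlap the other calls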
Target sequence (Q9HCT0 whole entry, looked up): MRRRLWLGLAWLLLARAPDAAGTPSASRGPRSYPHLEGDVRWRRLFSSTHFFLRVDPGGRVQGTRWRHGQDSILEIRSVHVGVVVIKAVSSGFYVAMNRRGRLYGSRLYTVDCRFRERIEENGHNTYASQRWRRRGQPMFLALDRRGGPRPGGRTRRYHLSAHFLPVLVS
FN deposit inh: fibronectin deposition inhibition; actives 0.086% (n = 350,000); AH1F fibroblasts, Alexa488-fibronectin deposition fluorescence, overnight; AID 743247; inhibition, % at 12.6 µM;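 active = mean inhibition across replicates of 30% or more, regardless of how many single replicates reach that level; inconclusive = mean under 30% yet at least half of replicates reach 30%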
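material = AH1F fibroblast monolayer depositing Alexa488-labelled fibronectin into matrix | amount = 10000 AH1F cells/well | buffer or medium = DMEM plus 2% serum, read in PBS | incubation = 1 h cell adhesion before compound, then overnight fibronectin incubation | detection = fluorescence at 485 nm excitation, 525 nm emission | evaluation = percent inhibition as loss of matrix-bound fibronectin fluorescence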
DENV2 CPE: inhibitors of DENV2 cytopathic effect; DENV2-infected cells, cytopathic effect rescue, plate reader; CPE inhibition, % at 9.99 µM; actives 1.7% (n = 350,000); AID 651640; in the data active = CPE inhibition above about 20%, passing the limit was not always enough; inconclusive = no clear call, values can overlap the other calls; tested in BHK-21 cells
SIRT5 block: sirtuin-5 (human) deacylase inhibition; actives 1.1% (n = 330,000); Q9NXA8; inhibition, % at 15 µM; Purified SirT5, succinyl-peptide AMC, trypsin-coupled fluorescence; in the data active = inhibition above about 15%; inconclusive = no clear call, values can overlap the other calls
Target sequence (Q9NXA8 whole entry, looked up): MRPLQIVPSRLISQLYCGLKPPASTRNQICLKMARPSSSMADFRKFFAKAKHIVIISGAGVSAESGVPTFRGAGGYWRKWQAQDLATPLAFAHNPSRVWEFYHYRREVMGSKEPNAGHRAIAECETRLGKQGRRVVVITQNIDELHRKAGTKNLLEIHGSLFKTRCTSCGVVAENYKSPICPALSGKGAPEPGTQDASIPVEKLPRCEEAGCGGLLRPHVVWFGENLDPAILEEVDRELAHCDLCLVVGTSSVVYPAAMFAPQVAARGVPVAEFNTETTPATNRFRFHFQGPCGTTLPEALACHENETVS
A number is an active result; 0 = inactive; ? = inconclusive; - = no result given; ! = not active in a repeat. This is a sample that favours compounds with a hit; in the whole collection about 3.8% have one here.

SMILES | ARNT TACC3 PPI | XiGFP reactiv | FGF22 binding | FN deposit inh | DENV2 CPE | SIRT5 block
CC(O)Cc1cn([C@@H](CCCCN)C(=O)N2CCNCC2)nn1 (some centres not stated) | 0 | 0 | 0 | 0 | 25 | -
OCCN1CCN(Cc2cc(Br)cc(Br)c2O)CC1 | 0 | - | - | 0 | - | -
COCCN(C(=O)COC(=O)CC(C)c1ccccc1)c1c(N)n(Cc2ccccc2)c(=O)[nH]c1=O (configuration not stated) | 0 | 0 | 0 | 0 | 31 | 0
CCC(=O)Nc1ccc2c(c1)C(=O)N(C)C[C@@H](OC)[C@@H](C)CN(Cc1ccncc1)[C@H](C)CO2 | 0 | 0 | 0 | 0 | 0 | 0
O=C(Cc1ccccn1)NCC[C@@H]1CC[C@H](NS(=O)(=O)c2ccccc2)[C@H](CO)O1 | 0 | 0 | 0 | - | 0 | 0
COc1ccc(C(=O)Nc2ccccn2)cc1S(=O)(=O)N1CCOCC1 | 0 | 0 | 0 | 0 | 0 | 0
COCC(=O)N1CC2(C1)CN(C(=O)c1ccccn1)[C@@H](CO)c1c2c2ccc(OC)cc2n1C | - | 0 | 0 | - | 0 | -
COc1ccc(S(=O)(=O)N(C)C[C@H]2OCCCC[C@H](C)Oc3ccc(NS(=O)(=O)c4ccc(Cl)cc4)cc3C(=O)N([C@H](C)CO)C[C@H]2C)cc1 | - | 0 | 0 | 0 | 20.9 | 22.1
Cc1nn(-c2ccccc2)c(Cl)c1/C=C1\SC(=S)NC1=O | 0 | - | - | - | - | -
CO[C@@H]1CN(C)C(=O)c2ccc(NC(=O)c3ccccc3)cc2OC[C@H](C)N(C(=O)C2CC2)C[C@H]1C | 0 | 0 | - | 0 | - | -
COc1cccc(NC(=O)N(C)C[C@H]2OCc3ccccc3-c3ccccc3C(=O)N([C@H](C)CO)C[C@H]2C)c1 | 0 | 0 | 0 | 0 | ? | 0
O=C(Nc1ccccc1)[C@H]1[C@H](CO)[C@H]2Cn3c(ccc(C4=CCCCC4)c3=O)[C@H]2N1Cc1ccccn1 | - | 0 | 0 | - | 0 | 0
C[C@H](CO)N1C[C@H](C)[C@H](CN(C)CC2CC2)Oc2ccc(NS(=O)(=O)c3cn(C)cn3)cc2C1=O | 0 | 0 | 0 | - | 0 | 0
O=C(CSc1nc2ccccc2s1)N/N=C/c1ccc(C(=O)O)cc1 | 0 | 0 | 0 | 35 | 0 | 0
CC(=O)NCc1ccc(C(=O)COC(=O)COc2ccc(Cl)c(C)c2)s1 | 0 | 0 | 0 | 0 | 65 | 0
NC(c1csc(Nc2ccc(C(=O)NCCO)cc2)n1)C1CCCCC1 (configuration not stated) | - | 0 | 0 | 0 | 22.3 | 0
O=C(C[C@H]1CC[C@H]2[C@@H](COC[C@@H](O)CN2C(=O)c2ccccc2F)O1)NCc1ccc(-c2ccccc2)cc1 | 0 | 0 | 0 | 0 | 0 | 0
O=C(NC(CC1CCCCC1)C(=O)O)c1ccccc1 (configuration not stated) | 0 | 0 | 43.7 | 0 | - | 0
C[C@H](CO)N1C[C@H](C)[C@H](CN(C)S(=O)(=O)c2ccc(Oc3ccccc3)cc2)OCc2cn(nn2)CCCC1=O | 0 | 0 | 0 | 0 | 22 | 0
CCC(=O)N1C[C@@H](C)[C@@H](OC)CN(C)C(=O)c2ccc(NC(=O)Nc3ccc(Cl)cc3)cc2OC[C@H]1C | 0 | 0 | 0 | 0 | 80 | 0
CO[C@H]1CN(C)C(=O)c2cc(NC(C)=O)ccc2OC[C@@H](C)N(Cc2cccc(F)c2)C[C@H]1C | 0 | 0 | - | 0 | 0 | 0
Cc1ccc(SC2CC(=O)N(c3ccc4c(c3)OCCO4)C2=O)cc1 (configuration not stated) | 0 | 0 | 43 | 0 | 0 | 0
O=C(CCNC(=O)N1CC(=O)Nc2ccccc21)NCc1ccc(F)cc1 | 0 | 0 | 0 | 0 | 0 | 0
Cc1noc(C)c1S(=O)(=O)N(C)C[C@H]1OCCCC[C@@H](C)Oc2ccc(NC(=O)NC3CCCCC3)cc2C(=O)N([C@@H](C)CO)C[C@@H]1C | 0 | 0 | 0 | - | 0 | 0
Cc1ccccc1-n1cnc2c(sc3nc(N4CCOCC4)c4c(c32)CCCC4)c1=O | 0 | 0 | 0 | 0 | 42 | 0
SMILES | ARNT TACC3 PPI | XiGFP reactiv | FGF22 binding | FN deposit inh | DENV2 CPE | SIRT5 block
CCOc1ccc(-c2csc3nc[nH]c(=O)c23)cc1 | 0 | 0 | 0 | 0 | 0 | 0
O=C(C[C@H]1CC[C@@H](NC(=O)Nc2ccc3c(c2)OCO3)[C@@H](CO)O1)NCc1ccc2c(c1)OCO2 | 0 | 0 | 0 | - | 20 | 0
CNC(=O)C[C@H]1CC[C@H]2[C@@H](COc3ccc(NC(=O)c4ccc(F)c(F)c4)cc3C(=O)N2C)O1 | 0 | 0 | 0 | 0 | 52.1 | 0
Cc1noc(C)c1NC(=O)N(C)C[C@@H]1Oc2c(NC(=O)C3CC3)cccc2C(=O)N([C@@H](C)CO)C[C@H]1C | 0 | 0 | 0 | - | 0 | 0
CCCC#Cc1ccc([C@H]2[C@H]3CN(C(=O)Cc4cccnc4)CC(=O)N3[C@H]2CO)cc1 | - | 0 | - | - | 0 | 22
CCCNC(=O)C[C@@H]1CC[C@H]2[C@H](COc3ccc(NC(=O)c4cccc(Cl)c4)cc3C(=O)N2C)O1 | - | 0 | - | 0 | - | -
Cc1noc(C)c1NC(=O)Nc1ccc2c(c1)C(=O)N([C@H](C)CO)C[C@H](C)[C@@H](CN(C)Cc1ccc(C(F)(F)F)cc1)OCCCC[C@@H](C)O2 | 0 | 0 | 0 | - | 0 | 26
Cc1noc(C)c1NC(=O)Nc1ccc2c(c1)C(=O)N([C@@H](C)CO)C[C@H](C)[C@@H](CN(C)Cc1ccccc1)O2 | 0 | 0 | 0 | - | 29 | 0
C[C@H]1CCCCO[C@H](CN(C)Cc2ccc(C(F)(F)F)cc2)[C@@H](C)CN([C@@H](C)CO)C(=O)c2cc(NC(=O)Nc3cccc4ccccc34)ccc2O1 | 0 | 0 | 0 | 0 | 0 | -
O=C(NC(=S)Nc1ccc(S(=O)(=O)Nc2nccs2)cc1)c1ccc(Br)o1 | 52 | 0 | 0 | - | 0 | 0
CCCCN1CCC(CN2C(=O)C(=O)NC[C@@H]2Cc2ccccc2)CC1 | - | 0 | 0 | 0 | 0 | 0
CC(C)C(=O)Nc1ccc2c(c1)C(=O)N(C)[C@@H]1CC[C@H](CC(=O)NCC3CC3)O[C@@H]1CO2 | 0 | 0 | 0 | 0 | 0 | 0
COc1ccc(NC(=O)N2CCCCN3[C@H](C2)[C@@H](c2ccc(C#Cc4ccccc4)cc2)[C@@H]3CO)cc1 | 0 | - | 0 | - | 0 | 16
CC(C)NC(=O)N(C)C[C@H]1Oc2ccc(NS(=O)(=O)c3ccc(F)cc3)cc2C(=O)N([C@@H](C)CO)C[C@H]1C | 0 | 0 | 0 | 0 | 0 | 0
Oc1cc(NCc2ccc(Cl)cc2)cc2cccnc12 | 37 | 0 | 0 | 0 | 0 | -

Screening results from PubChem.
